8 molecules from ChEMBL document CHEMBL1130034, “Dual metalloprotease inhibitors: mercaptoacetyl-based fused heterocyclic dipeptide mimetics as inhibitors of angiotensin-converting enzyme and neutral endopeptidase” (J Med Chem, 1997) can be followed below.

pIC50: −log10 of the molar value.

Experiment [1] deals with Rattus norvegicus. The experiment is described as follows: % inhibition of AI pressor response at 60 minutes after intravenous administration of 0.5 micro mol/kg of compound in rat. In kind it is functional. Put shortly:
(§1)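 Normotensive rats given intravenous angiotensin I challenges to raise mean arterial pressure. Compound dosed intravenously at 0.5 μmol/kg. Pressor response measured before dosing (control) and at set times afterward. Percent change from the control response taken as % inhibition. Maximal response usually seen about 2 min after dosing.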

In experiment [2] the target is T1, Angiotensin-converting enzyme (Oryctolagus cuniculus, UniProt P12822).
T1 sequence (P12822 whole entry): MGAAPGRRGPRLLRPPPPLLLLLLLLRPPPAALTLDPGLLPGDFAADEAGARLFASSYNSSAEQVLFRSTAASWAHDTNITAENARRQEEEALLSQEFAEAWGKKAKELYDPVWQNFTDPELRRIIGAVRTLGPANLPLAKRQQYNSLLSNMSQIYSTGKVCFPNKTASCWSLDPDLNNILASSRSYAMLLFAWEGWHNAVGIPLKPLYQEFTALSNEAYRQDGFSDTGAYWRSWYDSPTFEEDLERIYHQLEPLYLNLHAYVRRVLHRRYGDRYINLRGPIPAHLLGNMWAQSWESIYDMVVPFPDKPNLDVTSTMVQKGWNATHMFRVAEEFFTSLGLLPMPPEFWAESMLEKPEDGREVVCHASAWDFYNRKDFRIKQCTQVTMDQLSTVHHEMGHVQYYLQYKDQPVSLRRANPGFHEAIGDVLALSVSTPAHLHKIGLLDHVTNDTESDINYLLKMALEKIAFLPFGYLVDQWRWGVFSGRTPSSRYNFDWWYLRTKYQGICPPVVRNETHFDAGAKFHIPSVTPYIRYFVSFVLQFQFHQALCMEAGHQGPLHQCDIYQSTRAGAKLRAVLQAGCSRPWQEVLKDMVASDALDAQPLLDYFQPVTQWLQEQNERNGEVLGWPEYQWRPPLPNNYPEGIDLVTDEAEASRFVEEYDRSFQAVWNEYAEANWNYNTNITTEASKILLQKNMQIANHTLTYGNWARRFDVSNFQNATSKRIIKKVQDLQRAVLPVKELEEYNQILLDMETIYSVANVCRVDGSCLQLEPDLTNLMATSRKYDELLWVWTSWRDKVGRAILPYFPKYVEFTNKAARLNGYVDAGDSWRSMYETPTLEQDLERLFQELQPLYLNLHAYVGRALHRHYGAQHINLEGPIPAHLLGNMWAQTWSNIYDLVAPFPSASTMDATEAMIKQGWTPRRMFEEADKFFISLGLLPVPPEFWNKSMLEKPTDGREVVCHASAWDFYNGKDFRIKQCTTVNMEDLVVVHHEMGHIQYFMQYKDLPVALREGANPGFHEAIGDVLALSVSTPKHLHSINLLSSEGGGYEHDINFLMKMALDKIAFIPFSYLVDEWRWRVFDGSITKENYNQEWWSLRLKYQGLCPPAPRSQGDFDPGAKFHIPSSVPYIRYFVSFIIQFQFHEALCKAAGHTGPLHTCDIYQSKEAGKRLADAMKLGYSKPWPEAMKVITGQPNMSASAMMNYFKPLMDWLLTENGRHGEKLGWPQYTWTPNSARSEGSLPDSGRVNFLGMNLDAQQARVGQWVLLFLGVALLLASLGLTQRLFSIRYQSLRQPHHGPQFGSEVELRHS
As to the kind of experiment: In vitro inhibition of ACE (Angiotensin I converting enzyme) isolated from rabbit lung extract. The note with it: read-out: I50. In a few lines: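 Enzyme source is rabbit lung extract; substrate hippuryl-L-histidyl-L-leucine (HHL); I50 reported.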

In experiment [3] the test system is Rattus norvegicus. The experiment is described as follows: % inhibition of AI pressor response at 30 minutes after intravenous administration of 0.5 micro mol/kg of compound in rat. In kind it is functional. Put shortly: as §1
The target of another experiment is T2, Neprilysin (Rattus norvegicus, UniProt P07861).
T2 sequence (P07861 whole entry): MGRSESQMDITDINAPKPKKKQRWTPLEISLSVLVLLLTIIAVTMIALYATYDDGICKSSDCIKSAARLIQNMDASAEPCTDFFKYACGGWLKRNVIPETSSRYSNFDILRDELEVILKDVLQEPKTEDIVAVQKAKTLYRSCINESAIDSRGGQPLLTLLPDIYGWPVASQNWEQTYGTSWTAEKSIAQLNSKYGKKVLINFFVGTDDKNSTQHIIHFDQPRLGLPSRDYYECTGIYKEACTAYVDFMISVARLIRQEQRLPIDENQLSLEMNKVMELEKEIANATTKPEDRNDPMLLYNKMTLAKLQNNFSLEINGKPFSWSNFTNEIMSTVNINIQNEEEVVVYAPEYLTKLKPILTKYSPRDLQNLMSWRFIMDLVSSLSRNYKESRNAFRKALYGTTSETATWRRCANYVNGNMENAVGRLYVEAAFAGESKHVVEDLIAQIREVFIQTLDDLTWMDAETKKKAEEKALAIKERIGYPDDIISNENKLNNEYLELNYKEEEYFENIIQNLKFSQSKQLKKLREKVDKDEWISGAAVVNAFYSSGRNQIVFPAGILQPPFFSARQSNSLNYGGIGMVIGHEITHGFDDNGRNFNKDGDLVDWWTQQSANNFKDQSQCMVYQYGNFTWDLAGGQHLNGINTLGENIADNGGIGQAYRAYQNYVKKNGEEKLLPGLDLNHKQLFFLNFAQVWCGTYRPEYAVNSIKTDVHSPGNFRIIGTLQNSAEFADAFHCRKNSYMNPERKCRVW
The experiment is described as follows: In vitro inhibition of neutral endopeptidase purified from rat kidney using fluorimetry assay. As to conditions: read-out: I50. In a few lines: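 Enzyme from purified rat kidney; fluorometric read-out with dansyl-Gly-Phe-Arg as substrate; I50 reported.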

In experiment [4] the test system is Rattus norvegicus. The experiment is described as follows: % inhibition of AI pressor response at 2 minutes after intravenous administration of 0.5 micro mol/kg of compound in rat. Type of experiment: functional. Put shortly: as §1
The test system of experiment [5] is Rattus norvegicus. The experiment is described as follows: 50% inhibition of the AI pressor response in normotensive rat after intravenous administration at a dose 0.5 umol/kg. Type of experiment: functional.
The test system of experiment [6] is Rattus norvegicus. As to the kind of experiment: % inhibition of AI pressor response at 120 minutes after intravenous administration of 0.5 micro mol/kg of compound in rat. In kind it is functional. In a few lines: as §1
The test system of experiment [7] is Rattus norvegicus. As to the kind of experiment: Decreased Mean arterial pressure (MAP) in rat after single oral dose of 30 umol/kg. Type of experiment: functional, Artery. Put shortly:
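Conscious sodium-depleted spontaneously hypertensive rats, n = 7 per group. Single oral dose of 30 μmol/kg (~12 mg/kg); vehicle 5% NaHCO3. Mean arterial pressure followed as change from pre-dose baseline over 24 h.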

As for `O=C(N[C@H]1CCO[C@H]2CC[C@@H](C(=O)O)N2C1=O)[C@@H](S)Cc1ccccc1`, the Inhibition (as a rule, the change of the read-out against control, counted positive when it falls) in the experiment on Rattus norvegicus [1] is 3%; with Rattus norvegicus [3], 63%; with Rattus norvegicus [4] it was 79%. The figures for the pIC50 (in experiment [2]; at Neprilysin) were 8.15 and 7.59, respectively. Also, the ED50 – broadly, the dose at which the effect has come halfway, by size or by number of responders – in the experiment with Rattus norvegicus [5] was found to be 0.06 µmol/kg.

For the molecule `CCOC(C)=O.O=C(N[C@H]1CCO[C@H]2CCC[C@@H](C(=O)O)N2C1=O)[C@@H](S)Cc1ccccc1`, the pIC50 in experiment [2] is 8.10; at Neprilysin, 8.05. Further, the Inhibition in the experiment with Rattus norvegicus [3] came out at 3%; in the experiment with Rattus norvegicus [4], 83%. Further, it took a dose of 0.05 µmol/kg to reach the 50% effect level in the experiment with Rattus norvegicus [5] (ED50).

As for `CCOC(C)=O.O=C(N[C@H]1CS[C@H]2CCC[C@@H](C(=O)O)N2C1=O)[C@@H](S)Cc1ccccc1`, the pIC50 in experiment [2] was 8.30; at Neprilysin, 7.38. Moreover, the Inhibition with Rattus norvegicus [3] amounted to 3%; in the experiment on Rattus norvegicus [4] it was 78%. The ED50 in the experiment on Rattus norvegicus [5] was found to be 0.23 µmol/kg.

Take `O=C(N[C@H]1CCC[C@H]2CCC[C@@H](C(=O)O)N2C1=O)[C@@H](S)Cc1ccccc1`: the Inhibition with Rattus norvegicus [1] is 35%; with Rattus norvegicus [6] it was 11%; in the experiment on Rattus norvegicus [3], 65%; in the experiment on Rattus norvegicus [4], 71%.

`O=C(N[C@H]1CCC[C@H]2CC[C@@H](C(=O)O)N2C1=O)[C@@H](S)Cc1ccccc1`: the Inhibition in the experiment on Rattus norvegicus [1] is 3%; in the experiment with Rattus norvegicus [3], 34%; in the experiment on Rattus norvegicus [4], 75%.

On to `O=C(N[C@H]1CCS[C@H]2CC[C@@H](C(=O)O)N2C1=O)[C@@H](S)Cc1ccccc1`, for which the Inhibition is 60% in the experiment on Rattus norvegicus [1], 25% with Rattus norvegicus [6], 76% in the experiment with Rattus norvegicus [3] and 82% with Rattus norvegicus [4]. The pIC50 (in experiment [2]; at Neprilysin) was 8.40 in each case. Also, in the experiment on Rattus norvegicus [5], it took a dose of 0.03 µmol/kg to reach the 50% effect level (ED50).

`CCC(=O)O[C@@H](O[P@](=O)(CCCCc1ccccc1)CC(=O)N1C[C@H](C2CCCCC2)C[C@H]1C(=O)O)C(C)C` [FOSINOPRIL] had an MAP with Rattus norvegicus [7] of 20 mmHg.

In the experiment on Rattus norvegicus [7], `O=C(N[C@H]1CCS[C@H]2CCC[C@@H](C(=O)O)N2C1=O)[C@@H](S)Cc1ccccc1` [OMAPATRILAT] displayed an MAP of 40 mmHg. Moreover, the Inhibition is reported as 60% in the experiment on Rattus norvegicus [1], 58% in the experiment on Rattus norvegicus [6], 66% in the experiment on Rattus norvegicus [3] and 76% in the experiment on Rattus norvegicus [4]. The pIC50 in experiment [2] was 8.30; on Neprilysin, 8.10. Further, in the experiment on Rattus norvegicus [5], the 50% effect level (ED50) was put at a dose of 0.07 µmol/kg.
